What all share (format): functional
Assay [1] has as its system Actinomyces naeslundii. Kind of assay: Antiplaque activity against Actinomyces naeslundii ATCC 12104 assessed as growth inhibition of adherent cells on saliva coated bovine tooth slabs. The essentials:
(§1)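 Tooth slabs were treated with the test agents at a series of molar concentrations. The value is the lowest molar concentration (M × 10⁴) that gave >90% inhibition of growth of adherent cells, based on triplicate sets.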

Assay [2] relates to Actinomyces viscosus. Kind of assay: Antiplaque activity against Actinomyces viscosus M-100-2000 assessed as growth inhibition of adherent cells on saliva coated bovine tooth slabs. The essentials:
as §1

Assay [3] deals with Streptococcus mutans. Kind of assay: Antibacterial activity against wild type Streptococcus mutans 6715-13 assessed as growth inhibition by tube dilution assay. The essentials:
(§2)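 Standard tube dilution assay, modified so that adherent cells were dispersed before cell density was read spectrophotometrically at 540 nm. The value is the minimum inhibitory concentration, given in molar units.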

In assay [4] the test system is Actinomyces naeslundii. Kind of assay: Antibacterial activity against Actinomyces naeslundii ATCC 12104 assessed as growth inhibition by tube dilution assay. The procedure, abridged: as §2
The test system of assay [5] is Streptococcus mutans. Kind of assay: Antiplaque activity against wild type Streptococcus mutans 6715-13 assessed as growth inhibition of adherent cells on saliva coated bovine tooth slabs. The essentials: as §1
The subject of assay [6] is Actinomyces viscosus. Kind of assay: Antibacterial activity against Actinomyces viscosus M-100-2000 assessed as growth inhibition by tube dilution assay. The procedure, abridged:
as §2

As usually defined, the MIC is the lowest concentration found to suppress growth. Take `CCCCCCCCCNC(=N)NC(=N)NCCCCNC(=N)NC(=N)NCCCCCCCCC.Cl`: the entries for the “MIC>90” value in assay [1], in assay [2] and in assay [5] were 1 ×10⁻⁴ M, 10 ×10⁻⁴ M and 70 ×10⁻⁴ M, respectively. Moreover, the MIC stood at 100 µM in assay [3], 10 µM in assay [4] and 10 µM in assay [6].

Turning to `CCCCCCCNC(=N)NC(=N)NCCCCCCNC(=N)NC(=N)NCCCCCCC.Cl`, the “MIC>90” value in assay [1] is 0.5 ×10⁻⁴ M; in assay [2], greater than 10 ×10⁻⁴ M; in assay [5], 50 ×10⁻⁴ M. Also, the MIC in assay [3] was 10 µM; in assay [4], 10 µM; in assay [6] it was 1 µM.

As for `CCCCCCNC(=N)NC(=N)NCCCCCCCCNC(=N)NC(=N)NCCCCCC.Cl`, the “MIC>90” value in assay [1] is 1 ×10⁻⁴ M; in assay [2] it was greater than 10 ×10⁻⁴ M; in assay [5], 3 ×10⁻⁴ M. The MIC was found to be 10 µM in assay [3], 10 µM in assay [4] and 1 µM in assay [6].

In the case of `CCCCCC(CC)CNC(=N)NC(=N)NCCCCNC(=N)NC(=N)NCC(CC)CCCCC.Cl` (stereo not given), the “MIC>90” value in assay [1] is on record as 0.5 ×10⁻⁴ M; in assay [2], 10 ×10⁻⁴ M; in assay [5], 100 ×10⁻⁴ M. The MIC in assay [3], in assay [4] and in assay [6] was 10 µM in each case.

For `CCCCCCCNC(=N)NC(=N)NCCCCCCCCNC(=N)NC(=N)NCCCCCCC.Cl`, the “MIC>90” value was 0.5 ×10⁻⁴ M in assay [1], greater than 10 ×10⁻⁴ M in assay [2] and greater than 10 ×10⁻⁴ M in assay [5]. The MIC in assay [3], in assay [4] and in assay [6] was 10 µM in each case.

On to `CCCCCCNC(=N)NC(=N)NCCCCCCCCCCNC(=N)NC(=N)NCCCCCC.Cl`, for which the “MIC>90” value in assay [1] was 0.5 ×10⁻⁴ M; in assay [2], greater than 10 ×10⁻⁴ M; in assay [5], 10 ×10⁻⁴ M. Moreover, the MIC in assay [3], in assay [4] and in assay [6] was 10 µM each time.

On to `N=C(NCCCCCCNC(=N)NC(=N)Nc1ccc(Cl)cc1)NC(=N)Nc1ccc(Cl)cc1.O=C(O)[C@H](O)[C@@H](O)[C@H](O)[C@H](O)CO`, for which the “MIC>90” value in assay [1] was greater than 100 ×10⁻⁴ M; in assay [2] it was greater than 10 ×10⁻⁴ M; in assay [5], 10 ×10⁻⁴ M. In addition, the MIC in assay [3], in assay [4] and in assay [6] was 10 µM each time.

Regarding `CCCCCCNC(=N)NC(=N)NCCCCCCNC(=N)NC(=N)NCCCCCC.Cl`, the entries for the “MIC>90” value in assay [1], in assay [2] and in assay [5] were 0.8 ×10⁻⁴ M, 0.8 ×10⁻⁴ M and 100 ×10⁻⁴ M, respectively. The MIC in assay [3] was determined as 10 µM; in assay [4], 10 µM; in assay [6], 1 µM.

In the case of `CCCCCCCCNC(=N)NC(=N)NCCCCCCNC(=N)NC(=N)NCCCCCCCC.Cl`, the entries for the “MIC>90” value in assay [1], in assay [2] and in assay [5] were 0.5 ×10⁻⁴ M, 5 ×10⁻⁴ M and 8 ×10⁻⁴ M, respectively. The MIC in assay [3], in assay [4] and in assay [6] was 10 µM each time.

Turning to `CCCCC(CC)CNC(=N)NC(=N)NCCCCCCNC(=N)NC(=N)NCC(CC)CCCC.Cl.Cl` (stereo not given) [ALEXIDINE DIHYDROCHLORIDE], the “MIC>90” value is listed as 5 ×10⁻⁴ M in assay [1], 0.5 ×10⁻⁴ M in assay [2] and greater than 100 ×10⁻⁴ M in assay [5]. Moreover, the MIC in assay [3] amounted to 10 µM; in assay [4] it was 10 µM; in assay [6] it was 0.1 µM.
